Only some compounds are listed: those with a hit (about 12% of all), similar ones and a draw of the others.
b-catenin transl: modulators of beta-catenin nuclear translocation | 0.3% of 190,000 active | nuclear translocation activity, % at 5 µM | HeLa beta-catenin nuclear translocation, immunofluorescence imaging | AID 1665;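 active means nuclear translocation activity above 50% at 5 µM, with a well cell count of 50 or more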;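 further: per-cell ratio of nuclear to cytoplasmic median beta-catenin stain intensity; plate controls were DMSO negative control for no effect and GSK-3 inhibitor IX positive control for full effect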
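test system = HeLa cells, endogenous beta-catenin | dosing = single 5 µM dose plus 0.02–20 µM confirmation series | times = compound treatment 24 h, 37°C, 5% CO2 | technique = beta-catenin immunofluorescence imaging with DAPI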
Autophagy mod: modulators of autophagy; MEF GFP-LC3 puncta imaging; test concentration mostly 10 µM; calls only at 10 µM (by protocol); 0.98% of 190,000 active; AID 463193;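 active means percentage of spot-positive cells more than 3 SD above its plate mean, without a fluorescence outlier flag or 80% toxicity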;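 further: spot-positive cell cutoff set from DMSO-treated cells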
Lmaj promast: reduces viability of Leishmania major promastigotes; 9% of 200,000 active; resazurin fluorescence viability; AID 1063; inhibition, % at 10 µM; in the data active means inhibition above about 50%;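 further: promastigotes grown with compound for 44 hours at 28 °C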
CHOP inh: inhibitors of CHOP induction in ER stress response. CHO-K1 CHOP-promoter luciferase, tunicamycin-induced, 15-18 h. inhibition, % at 10 µM. 3.8% of 220,000 active. AID 2732;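 active means compounds that reduced the stress-induced luciferase reporter signal by more than about 70% of percent inhibition, limit read from the data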;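 further: 0% = tunicamycin plus vehicle and 100% = wells without tunicamycin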
MT stabilizer: stabilizes microtubules in HeLa cells; HeLa tubulin immunostaining HCS, 24 h; share of cells brighter than vehicle mean+2SD; % tubulin-high responders, % at 10 µM; 0.83% of 200,000 active; AID 2205;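 active means plate Z-score above 3 for both tubulin-high and condensed-nucleus cell shares, with cell loss under 80%, at 10 µM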;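 further: anti alpha tubulin signal scored within the nucleus-defined area of each cell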
Dynein cargo inh: blocks dynein driven cargo transport along microtubules | 3617.4 mouse cells, GR-EGFP nuclear translocation imaging; test concentration mostly 20 µM; stimulated with dexamethasone, 1 µM; hits give low values | z-score, hits read low | 0.47% of 220,000 active;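 active means plate z-score of nuclear minus cytoplasmic receptor signal below a set negative limit, without overly bright fluorescence or cell loss, cut at about -3.5 in these data, passing the limit was not always enough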;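 further: z-score of nuclear minus cytoplasmic ring GR-EGFP intensity difference per well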
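medium = tetracycline-free induction medium containing charcoal-stripped FBS | also added = 1.0 µM final dexamethasone stimulus | schedule = 48 h induction, 1 h compound, 30 min dex at 37 °C | technique = fixed, Hoechst-stained cells imaged at 10x for EGFP | measure = GR-EGFP nuclear translocation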
Active calls of the source: *; i = inactive; / = no result shown; + = active, no number.

SMILES | b-catenin transl | Autophagy mod | Lmaj promast | CHOP inh | MT stabilizer | Dynein cargo inh
O=c1cc(O)c2c(=O)n(-c3ccccc3)c3c(c2o1)CCCCC3 | -1 | i | 1 | 36 | 2 | -0.43
CC(C)C[C@H](NC(=O)c1[nH]cnc1C(=O)Nc1ccc(CNC(=O)OC(C)(C)C)cc1)C(=O)OC(C)(C)C | 0 | / | / | 84* | / | -0.072
CC(C)(C)OC(=O)NNC(=O)c1cccs1 | 0 | i | 1 | -10 | 4 | 2.6
Cc1ccc(C)c(NC(=O)c2ccc3ccccc3n2)c1 | / | i | -2 | 80* | 1 | 1.3
CC(=O)N1CCN(c2ccc(NC(=O)c3ccc(Br)o3)cc2Cl)CC1 | -2 | i | 9 | 2 | 3 | 0.56
CCOC(=O)c1c(C)[nH]c(C(=O)COC(=O)C2(C)CC2(Cl)Cl)c1C (stereo unspecified) | / | i | 13 | 81* | 1 | -0.017
COc1ccc(CC2(CO)CCN(Cc3cnn(-c4ccc(F)cc4)c3)CC2)cc1 | -2 | i | 84* | 27 | 2 | -0.43
O=C(C1CCCO1)N1CCN(C(=S)Nc2ccc(F)c(Cl)c2)CC1 (stereo unspecified) | 4 | i | -5 | -10 | 2 | -1.5
CCCN(CCC)C(C)C(=O)NCC1(c2ccccc2)CCCC1 (stereo unspecified) | -2 | i | 11 | -5 | 3 | 0.42
CC[C@@H](C)C(NC(=O)OC(C)(C)C)c1cn([C@@H](Cc2cc3ccccc3[nH]2)C(=O)N2CCN(C(=O)OC(C)(C)C)CC2)nn1 (stereo partly specified) | -2 | i | -1 | 17 | 4 | -0.76
Cc1ccc2[nH]c(O)c(N=O)c2c1 | 1 | / | / | -9 | / | -0.13
CC(=O)NCCNC(=O)c1ccc(NC2=NC3CS(=O)(=O)CC3S2)cc1 (stereo unspecified) | 1 | / | / | -2 | / | -0.23
c1ccc(CCNc2nc(-c3ccccn3)cs2)cc1 | -1 | i | 100* | -46 | 1 | -1.3
NC(=O)COc1ccc2oc(-c3ccccc3)cc(=O)c2c1 | 0 | i | 7 | -5 | 2 | -0.35
COC(=O)c1ccc(NC(=O)CN2CCN(S(=O)(=O)c3cc(Cl)ccc3OC)CC2)cc1 | -1 | i | 99* | 25 | 4 | -0.38
CC(C)n1cc([C@@H]2C[C@H]3CN(Cc4cccc(Cl)c4)C(=O)[C@]34CCCN24)cn1 | 1 | i | -3 | -5 | 3 | -1.1
CCc1ccc(OCC(=O)N/N=C(\C)c2ccc(OC(F)F)cc2)cc1 | 0 | i | 69* | 78* | 4 | -0.23
COc1cc(C(=O)OCC(=O)N2CCCC2)cc(OC)c1OC | 3 | i | -4 | 22 | 2 | -0.23
CC(C)[C@H](NC(=O)c1ccc(C(C)(C)C)cc1)C(=O)Nc1nnc(C2CC2)s1 | / | i | 84* | 42 | 2 | -0.56
Oc1ccc(Cl)cc1C=Nc1ccccc1Br | -1 | i | -10 | 37 | 5 | -0.26
CCOC(=O)C1=C(C)OC(N)=C(C#N)C1c1cc2ccccc2nc1N1CCCCC1 (stereo unspecified) | -9 | i | 86* | 8 | 6 | 3.2
Cc1ccc(C)n1/N=C1/NC(=O)CS1 | 0 | i | -6 | 28 | 1 | 0.04
CCOC(=O)C1(CCOc2ccccc2)CCN(Cc2ccncc2)CC1 | 1 | i | 86* | 38 | 4 | -0.18
S=C(NNc1ccnc2cc(Cl)ccc12)Nc1ccccc1Cl | 1 | i | 42 | 96* | 5 | 0.48
O=C(CN1CCN(Cc2ccc(Cl)cc2)C1=O)NCCCN1CCOCC1 | / | i | -3 | -23 | 3 | 0.12
SMILES | b-catenin transl | Autophagy mod | Lmaj promast | CHOP inh | MT stabilizer | Dynein cargo inh
O=C(NCC1CCCO1)c1ccc(S(=O)(=O)N2CCC(c3nc4ccc(Cl)cc4[nH]3)CC2)cc1 (stereo unspecified) | -4 | i | -4 | 1 | 3 | 0.082
CNC(=O)CN(c1ccc(OC)cc1)S(=O)(=O)c1ccc(F)cc1 | -3 | i | -5 | 1 | 3 | 0.33
CCOC(=O)Cc1csc(NC(=O)c2ccc(S(=O)(=O)N(CCOC)CCOC)cc2)n1 | -1 | i | 5 | -19 | 3 | 0.16
Cc1cc([N+](=O)[O-])ccc1-c1ccc(C2Nc3ccccc3C(=O)N2O)o1 (stereo unspecified) | / | i | 99* | 76* | 1 | 0.018
Cc1noc2ncnc(Sc3ccccc3Cl)c12 | -5 | i | 80* | -6 | 2 | -2.8
CN1CCN(Cc2cc(=O)oc3cc4c(cc23)CCC4)CC1 | 1 | i | 65* | 9 | 6 | -0.35
CC1CCC2C(C1)c1sc(=O)[nH]c1SC2(C)C (stereo unspecified) | 0 | i | 10 | 83* | 3 | 0.045
COCC(C)n1c(SCC(=O)NNC(=O)c2ccccc2)nc2ccccc2c1=O (stereo unspecified) | 1 | i | -5 | 3 | 4 | -0.7
O=C(CNC(=O)c1cccc(F)c1)N/N=C/c1cc(Br)ccc1OC(=O)/C=C/c1ccco1 | / | i | 84* | 41 | 3 | -0.19
Cc1cc(C)c(OCC(=O)Nc2ccc3c(c2)OCO3)cc1C | -1 | i | 80* | -23 | 3 | -0.32
COc1ccc(/C=C/c2cc(-c3ccc(C)cc3)o[n+]2C)cc1 | -3 | i | 101* | 20 | 5 | -0.99
Nc1nc(Cl)cc(N2CCC(c3cc(-c4ccc(Cl)cc4)n[nH]3)CC2)n1 | / | i | 100* | 61 | 2 | 3.2
CCOc1ccc(N2C(=O)/C(=C/c3cccs3)N(CC(=O)OC)C2=S)cc1 | / | i | 1 | 26 | 4 | 0.86
CC1CN(C2CCN(S(=O)(=O)Cc3ccccc3)CC2)CC(C)O1 (stereo unspecified) | -8 | i | 91* | 33 | 2 | -0.073
Cc1ccc(OC(C)C(=O)Nc2ccc(C)c(S(=O)(=O)Nc3ccc(C)cc3C)c2)cc1 (stereo unspecified) | -1 | i | 67* | 41 | 3 | -1.4
Cc1cc(C)cc(OCC(O)CN2CCN(Cc3ccc4c(c3)OCO4)CC2)c1 (stereo unspecified) | 2 | i | 90* | 11 | 3 | -0.32
C=CCc1cc(OC)ccc1OCCOCCN1CCc2ccccc2C1 | 6 | i | 90* | 42 | 2 | 0.61
Cc1sc(NC(=O)Cn2[nH]c(=O)c3ccccc3c2=O)nc1-c1ccccc1 | 2 | i | 8 | 88* | 4 | 0.75
COC(=O)c1c(C)[nH]c(C(=O)CSc2nnnn2-c2ccccc2)c1C | 0 | i | -6 | 77* | 1 | -0.78
COc1ccc(N2CCN(CCCNS(=O)(=O)c3ccc4c(c3)oc(=O)n4C)CC2)cc1 | -2 | i | -8 | 20 | 3 | -0.81
